Data set [1] deals with Escherichia coli. As to the kind of experiment: Reversible inhibition of recombinant Escherichia coli M1 aminopeptidase using Leu-pNA as substrate preincubated for 15 mins followed by substrate addition. Summed up:
(§1)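 Recombinant ePepN (partially purified by ion exchange) or porcine kidney cortex microsomal APN was pre-incubated 15 min at 25°C with inhibitor in DMSO (final ≤2% v/v), then 75 μM Leu-pNA (~1 KMapp) was added. Buffer was 50 mM Tris-HCl pH 8.0. A405 was read every 15 s for 3 min. Doses were double serial dilutions over 0.781–100 μM, and IC50 came from a logistic fit of residual activity (vi/v0); at least triplicate.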

The subject of data set [2] is Escherichia coli. As to the kind of experiment: (§2) Inhibition of recombinant Escherichia coli M1 aminopeptidase using Leu-pNA as substrate preincubated for 15 mins followed by substrate addition. In outline:
as §1

Data set [3] can be described thus: as §2. In outline:
as §1

Data set [4] relates to Escherichia coli. As to the kind of experiment: Noncompetitive inhibition of recombinant Escherichia coli M1 aminopeptidase assessed as Vmax for substrate at 3.125 uM using Leu-pNA as substrate preincubated for 15 mins followed by substrate addition by Lineweaver-Burk double reciprocal plot analysis (reference value: 125 10^-3OD/min).
Data set [5] deals with Escherichia coli. As to the kind of experiment: (§3) Inhibition of recombinant Escherichia coli M1 aminopeptidase using Leu-pNA as substrate preincubated for 45 mins followed by substrate addition. In outline: (§4)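 The time to reach inhibition equilibrium was tested by pre-incubating recombinant ePepN with inhibitor for 5, 10, 15, 30 or 45 min at 25°C. Residual activity was then measured on 75 μM Leu-pNA in 50 mM Tris-HCl pH 8.0, reading A405 continuously against a DMSO control.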

Data set [6] is described as follows: as §3. The conditions noted are these: in the assay text read “15 mins” for “45 mins”. In outline:
as §4

The subject of data set [7] is Escherichia coli. As to the kind of experiment: Noncompetitive inhibition of recombinant Escherichia coli M1 aminopeptidase assessed as Km for substrate at 3.125 uM using Leu-pNA as substrate preincubated for 15 mins followed by substrate addition by Lineweaver-Burk double reciprocal plot analysis (reference value: 120 umol/L).
The subject of data set [8] is Escherichia coli. As to the kind of experiment: Growth inhibition of Escherichia coli BL21 up to 100 uM after 3 to 20 hrs by spectrophotometric analysis. The format is functional, organism-based. In outline:
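E. coli BL21 was inoculated at 1% from an overnight culture into LB. Compounds were added at eight concentrations (0.781–100 μM) from DMSO serial dilutions, with DMSO and 200 μg/mL ampicillin controls; four replicates. Plates were held at 37°C and raised to 42°C at 6 h. A595 was read at 0, 3, 6 and 20 h and normalized to the DMSO control (100% growth).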

In data set [9] the test system is Erythrocyte. As to the kind of experiment: Haemolytic activity in human erythrocytes assessed as induction of hemolysis after 6 hrs. The format is cell-based. In outline: (§5)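 Fresh human red blood cells were washed and resuspended in 145 mM NaCl, 10 mM Tris-HCl pH 7.4, adjusted so full lysis with Na2CO3 gives A540 ≈0.7. Cells were incubated with compounds for 3, 6 or 20 h, with untreated and 1% DMSO controls. Supernatant haemoglobin was measured after centrifugation.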

Data set [10] in a line: Inhibition of M1 aminopeptidase in porcine kidney cortex microsomes using Leu-pNA as substrate preincubated for 15 mins followed by substrate addition. Also noted: species or system Sus scrofa.
Data set [11] relates to Escherichia coli. As to the kind of experiment: Noncompetitive inhibition of recombinant Escherichia coli M1 aminopeptidase assessed as Vmax for substrate at 1.56 uM using Leu-pNA as substrate preincubated for 15 mins followed by substrate addition by Lineweaver-Burk double reciprocal plot analysis (reference value: 125 10^-3OD/min).
Data set [12] concerns Erythrocyte. As to the kind of experiment: Haemolytic activity in human erythrocytes assessed as induction of hemolysis after 3 hrs. The format is cell-based. In outline:
as §5

Data set [13] can be described thus: Selectivity index, ratio of IC50 for M1 aminopeptidase in porcine kidney cortex microsomes to IC50 for recombinant Escherichia coli M1 aminopeptidase.
The subject of data set [14] is Escherichia coli. As to the kind of experiment: Reversible inhibition of recombinant Escherichia coli M1 aminopeptidase using Leu-pNA as substrate preincubated for 45 mins followed by substrate addition. The conditions noted are these: in the assay text read “15 mins” for “45 mins”. In outline:
as §4

Data set [15] in a line: Haemolytic activity in human erythrocytes assessed as induction of hemolysis at 100 uM after 20 hrs relative to control. The format is cell-based, Erythrocyte. Particulars: read-out: Activity. In outline:
as §5

In data set [16] the test system is Erythrocyte. As to the kind of experiment: Haemolytic activity in human erythrocytes assessed as induction of hemolysis after 20 hrs. The format is cell-based. Summed up:
as §5

Data set [17] is described as follows: Cytotoxicity against mouse P3X63Ag assessed as reduction in cell viability after 6 hrs by MTT assay. Summed up: (§6)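 P3X63Ag murine myeloma cells were grown in DMEM-F12 with 10% FCS at 37°C, 5% CO2. For the assay they were plated in serum-free DMEM-F12 and exposed to compounds for 3, 6 or 20 h. After a PBS wash, cells got MTT for 3 h and crystals were dissolved in DMSO. Absorbance was read at 450 nm (620 nm reference), and viability calculated as 100×At/Ac versus untreated cells.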

For data set [18], the system named is Escherichia coli. As to the kind of experiment: Noncompetitive inhibition of recombinant Escherichia coli M1 aminopeptidase assessed as Km for substrate at 1.56 uM using Leu-pNA as substrate preincubated for 15 mins followed by substrate addition by Lineweaver-Burk double reciprocal plot analysis (reference value: 120 umol/L).
Data set [19] is described as follows: Cytotoxicity against mouse P3X63Ag assessed as reduction in cell viability after 20 hrs by MTT assay. In outline:
as §6
On the technique in general: Formazan colour is commonly taken as a measure of viable cells.

A short description of data set [20]: Cytotoxicity against mouse P3X63Ag assessed as reduction in cell viability after 3 hrs by MTT assay. Summed up: as §6
Data set [21] relates to Escherichia coli. As to the kind of experiment: Noncompetitive inhibition of recombinant Escherichia coli M1 aminopeptidase assessed as Km for substrate at 6.25 uM using Leu-pNA as substrate preincubated for 15 mins followed by substrate addition by Lineweaver-Burk double reciprocal plot analysis (reference value: 120 umol/L).
Data set [22] concerns Escherichia coli. As to the kind of experiment: Noncompetitive inhibition of recombinant Escherichia coli M1 aminopeptidase assessed as Vmax for substrate at 6.25 uM using Leu-pNA as substrate preincubated for 15 mins followed by substrate addition by Lineweaver-Burk double reciprocal plot analysis (reference value: 125 10^-3OD/min).
A short description of data set [23]: Cytotoxicity against mouse P3X63Ag assessed as reduction in cell viability at 50 uM after 20 hrs by MTT assay relative to control. Summed up: as §6
Data set [24] is described as follows: Cytotoxicity against mouse P3X63Ag assessed as reduction in cell viability at 50 uM after 3 hrs by MTT assay relative to control. Summed up: as §6
Data set [25] is described as follows: Cytotoxicity against mouse P3X63Ag assessed as reduction in cell viability at 50 uM after 6 hrs by MTT assay relative to control. In outline:
as §6

A word on the IC50: it is the point on the concentration scale where inhibition reaches its midpoint. A word on the Km: it is the concentration of substrate that gives half-maximal velocity.

The source made the active and inactive calls. No cut-off for these calls is given here.

As for `COc1ccc(C(N[C@@H](Cc2c[nH]c3ccccc23)C(=O)O)c2nnnn2Cc2ccccc2)cc1` (stereo not given in full), in the data set on Escherichia coli [1], the inhibition entry was “Active”. The inhibition entry in the data set on Escherichia coli [2] is “Dose-dependent effect”. In [3], the IC50 amounted to 7.2 µM.
For `O=C(O)[C@H](Cc1c[nH]c2ccccc12)NC(c1ncc[nH]1)c1nnnn1C1CCCCC1` (stereo not given in full) the same measures were “Active”, “Dose-dependent effect” and 48 µM.
For `O=C(O)[C@H](Cc1ccccc1)NC(c1ccco1)c1nnnn1C1CCCCC1` (stereo not given in full), in that order: “Active”, “Dose-dependent effect” and 41 µM.
In the case of `O=C(O)[C@H](Cc1c[nH]c2ccccc12)NC(c1ccco1)c1nnnn1Cc1ccccc1` (stereo not given in full), the figures for the Vmax in the data set with Escherichia coli [4], with Escherichia coli [11] and in the data set on Escherichia coli [22] were 34.5 mOD/min, 45.5 mOD/min and 23.3 mOD/min, respectively. In the data set on Escherichia coli [5], the inhibition entry was “Dose-dependent effect”. Moreover, the half-inhibitory concentration (IC50) in [6] was 0.26 µM; in [10], 6100 µM; in data set [17], greater than 100 µM; in [19], greater than 100 µM; in [20], greater than 100 µM. The Michaelis-Menten constant (Km) in the data set with Escherichia coli [7] was 69.3 µM; in the data set on Escherichia coli [18], 71.3 µM; with Escherichia coli [21] it was 61.4 µM. The “growth inhibition (GI)” value in the data set on Escherichia coli [8] is “inactive”. Also, the HC20 in the data set with Erythrocyte [9], with Erythrocyte [12] and with Erythrocyte [16] was greater than 100 µM each time. Moreover, the Ratio IC50 in data set [13] came to 23500. In the data set with Escherichia coli [14], the inhibition result was “Active”. Besides, the hemolysis at 20 h, 100 µM in data set [15] amounted to 15%.
On to `COc1ccc(C(N[C@H](C(=O)O)C(C)C)c2nnnn2Cc2ccccc2)cc1` (stereo not given in full), for which, in the data set on Escherichia coli [8], the “growth inhibition (GI)” value was “inactive”. For the same compound, the IC50 in [3] was greater than 1000 µM.
As for `O=C(O)[C@H](Cc1c[nH]c2ccccc12)NCc1nnnn1C1CCCCC1`, the inhibition result in the data set on Escherichia coli [1] was “Active”. For the same compound, in the data set with Escherichia coli [2], the inhibition entry is “Dose-dependent effect”. In addition, the concentration for half-maximal inhibition (IC50) in [3] turned out to be 110 µM.
For `CC(C)[C@H](NC(c1ncc[nH]1)c1nnnn1CCCc1ccccc1)C(=O)O` (stereo not given in full), in that order: “Active”, “Dose-dependent effect” and 470 µM.
For `COc1ccc(C(N[C@H](C(=O)O)C(C)C)c2nnnn2C2CCCCC2)cc1` (stereo not given in full), in that order: “Active”, “Dose-dependent effect” and 90 µM.
For `COc1ccc(C(N[C@H](C(=O)O)C(C)C)c2nnnn2CCCc2ccccc2)cc1` (stereo not given in full) the same measures were “Active”, “Dose-dependent effect” and 160 µM.
In the case of `O=C(O)[C@H](Cc1c[nH]c2ccccc12)NC(c1ncc[nH]1)c1nnnn1Cc1ccccc1` (stereo not given in full), the inhibition entry with Escherichia coli [1] is “Active”. In addition, the inhibition result in the data set on Escherichia coli [2] was “Dose-dependent effect”. Further, the IC50 in data set [3] was 25 µM.
For `COc1ccc(C(N[C@@H](Cc2c[nH]c3ccccc23)C(=O)O)c2nnnn2C2CCCCC2)cc1` (stereo not given in full) the same measures were “Active”, “Dose-dependent effect” and 630 µM.
In the case of `O=C(O)[C@H](Cc1c[nH]c2ccccc12)NC(c1ccco1)c1nnnn1C1CCCCC1` (stereo not given in full), the “growth inhibition (GI)” value with Escherichia coli [8] was “inactive”. Also, in the data set on Escherichia coli [1], the inhibition entry was “Active”. For the same compound, the HC20 was 70 µM with Erythrocyte [9], 80 µM with Erythrocyte [12] and 55 µM in the data set with Erythrocyte [16]. Also, the half-inhibitory concentration (IC50) in data set [10] was 2000 µM; in data set [17], greater than 100 µM; in data set [3] it was 2.2 µM; in [19], 100 µM; in data set [20] it was greater than 100 µM. The Activity entry is “<= 50%” in data set [23], “<= 60%” in data set [24] and “<= 50%” in [25]. Besides, in [13], the Ratio IC50 worked out at 909. Further, in data set [15], the hemolysis at 20 h, 100 µM worked out at 40%. Further, the inhibition result in the data set on Escherichia coli [2] is “Dose-dependent effect”.
For `CC(C)[C@H](NC(c1ncc[nH]1)c1nnnn1Cc1ccccc1)C(=O)O` (stereo not given in full), the inhibition result in the data set on Escherichia coli [1] is “Active”. Further, the inhibition result in the data set on Escherichia coli [2] was “Dose-dependent effect”. Besides, the half-inhibitory concentration (IC50) in data set [3] is 71 µM.
For `O=C(O)[C@H](Cc1c[nH]c2ccccc12)NC(c1cccnc1)c1nnnn1C1CCCCC1` (stereo not given in full) the same measures were “Active”, “Dose-dependent effect” and 22 µM.
For `CC(C)[C@H](NCc1nnnn1CCCc1ccccc1)C(=O)O` the same measures were “Active”, “Dose-dependent effect” and 170 µM.
`CC(C)C[C@H](NC(=O)[C@@H](O)[C@H](N)Cc1ccccc1)C(=O)O` [UBENIMEX]: the “growth inhibition (GI)” value in the data set with Escherichia coli [8] is “inactive”. For the same compound, in data set [3], the IC50 is 7 µM.
Consider `O=C(O)[C@H](Cc1ccc(OCc2ccccc2)cc1)NCc1nnnn1C1CCCCC1`, for which the inhibition entry in the data set on Escherichia coli [1] was “Active”. In the data set with Escherichia coli [2], the inhibition result was “Dose-dependent effect”. Moreover, in [3], the IC50 was 44 µM.
For `O=C(O)[C@H](Cc1ccccc1)NC(c1ccco1)c1nnnn1Cc1ccccc1` (stereo not given in full), in that order: “Active”, “Dose-dependent effect” and 17 µM.
As for `CC(C)[C@H](NC(c1ncc[nH]1)c1nnnn1C1CCCCC1)C(=O)O` (stereo not given in full), the inhibition result with Escherichia coli [1] was “Active”. The inhibition entry in the data set with Escherichia coli [2] is “Dose-dependent effect”. Also, the IC50 in [3] was 127 µM.
For `CC(C)[C@H](NC(c1cccnc1)c1nnnn1C1CCCCC1)C(=O)O` (stereo not given in full), in that order: “Active”, “Dose-dependent effect” and 27 µM.
For `CC(C)[C@H](NCc1nnnn1Cc1ccccc1)C(=O)O`, in that order: “Active”, “Dose-dependent effect” and 47 µM.

Values taken from ChEMBL document CHEMBL4411278, “Discovery of potent and selective inhibitors of the Escherichia coli M1-aminopeptidase via multicomponent solid-phase synthesis of tetrazole-peptidomimetics” (Eur J Med Chem, 2019).
